EBI2 antag – EBI2 (human) antagonism; inhibition, % at 5 µM; P32249; AID 651636; EBI2 beta-arrestin recruitment, luminescence, 7a,25-OHC stimulated; actives 0.81% (n = 360,000); in the data active means inhibition above about 38%;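 further: enzyme fragment complementation signal reports receptor beta-arrestin coupling in cells; 0% = agonist plus DMSO wells and 100% = wells without agonist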
SENP1 FRET inh – SENP1 (human) catalytic domain inhibition; recombinant SENP1 catalytic domain, CyPet-SUMO1-YPet FRET cleavage; inhibition, % at 10 µM; actives 0.21% (n = 360,000);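 active means inhibition at least 30% at 10 µM, raw YFP signal under a set limit, fluorescence ratio 0.5 to 1.5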;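 further: 0% = enzyme with DMSO and 100% = no enzyme wells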
Target sequence (Q9P0U3 419-644 limits assumed): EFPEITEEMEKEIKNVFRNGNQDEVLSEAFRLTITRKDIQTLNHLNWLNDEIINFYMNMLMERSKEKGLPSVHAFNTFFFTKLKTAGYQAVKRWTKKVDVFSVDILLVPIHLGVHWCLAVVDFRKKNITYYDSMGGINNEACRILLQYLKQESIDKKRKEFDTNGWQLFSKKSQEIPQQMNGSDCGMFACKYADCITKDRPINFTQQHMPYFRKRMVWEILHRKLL
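System: Recombinant human SENP1 catalytic domain, His6-tagged | Incubation: Enzyme reaction for 50 min at room temperature, dark | Medium: Tris pH 8 with BME, BSA, NP40 and catalase | Also added: 25 nM SUMO1 FRET substrate | Compound: 10 µM single point, 0.5% DMSO | Measured by: FRET fluorescence in CFP and YFP emission channels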
MPTP block – permeability transition pore inhibition; isolated mouse mitochondria, Ca2+ swelling absorbance, 30 min; inhibition, % at 10 µM; actives 1.4% (n = 360,000); AID 602449;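 active means inhibition of 50% or more, scaled per plate between neutral and stimulator controls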;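 further: 0% = DMSO wells given calcium and 100% = 1 mM EGTA wells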
GRIN3A LBD mod – modulates the human NR3A ligand-binding domain | NR3A LBD differential scanning fluorimetry, Tm shift; 0% = protein alone, 100% = glycine-bound protein | Tm shift relative to glycine control, % at 25 µM | actives 2.5% (n = 340,000);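 active means melting temperature shift of at least 10% of the positive control shift, at one fixed dose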
MPTP counter – mitochondrial membrane potential, counter-screen. shares compounds with MPTP block. isolated mitochondria, Rhodamine 123 fluorescence. inhibition, % at 10 µM. actives 78% (n = 5,000). AID 624504; in the data active means inhibition above about 22%;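 further: 0% = DMSO vehicle and 100% = positive control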
MPTP abs DR – MPTP inhibition, dose response swelling confirmation; shares compounds with MPTP block; isolated mitochondria swelling, absorbance; actives 58% (n = 780); AID 651561; IC50, µM; in the data active means IC50 below about 20 µM
MPTP cs DR – active in counter-screen for permeability transition pore inhibitors. IC50, µM. isolated mitochondria counterscreen, fluorescence read-out. AID 651564. actives 49% (n = 780). shares compounds with MPTP block; in the data active means IC50 below about 80 µM
An asterisk follows results filed as active; i = inactive; . = not tested or not shown. Hits are enriched below; roughly 4.4% of the tested compounds scored in any of these assays.

SMILES | EBI2 antag | SENP1 FRET inh | MPTP block | GRIN3A LBD mod | MPTP counter | others
CCCCCCN1C=C/C(=C\C=C(C#N)C#N)c2ccccc21 | 37.7 | 9.6 | 51.0* | -13.4 | -10.3 | MPTP abs DR=9.33*;MPTP cs DR=<2.5*
COCCNC(=O)c1cc2c(c(-c3cccc(C#CC(C)(C)O)c3)n1)[C@@H](CCO)N(S(=O)C(C)(C)C)C2 (some centres undefined) | 0.4 | -2.0 | -0.7 | . | .
COc1cc2c(cc1NC(=O)c1ccc(C(C)(C)C)cc1)CCCC2 | 37.4 | 1.3 | 5.1 | 0.8 | .
C=CCSC1=N/C(=C\c2cc(OCC)c(OC(C)=O)c([N+](=O)[O-])c2)C(=O)S1 | -6.5 | 6.4 | 98.4* | -1.2 | 63.2*
COc1ccc(C(CNC(=O)c2oc3cc(C)c(Cl)cc3c2C)N2CCCCC2)cc1 (centres undefined) | -3.4 | -0.5 | 71.3* | 1.6 | -8.1 | MPTP abs DR=i;MPTP cs DR=>80
Cc1ccc(S(=O)(=O)N2CCN(c3ncccn3)CC2)cc1C | 2.8 | -1.3 | 0.2 | 1.7 | .
Cc1ccc(OCC(=O)NNC(=O)c2cc(S(=O)(=O)N(C)C)ccc2N2CCCC2)cc1 | 6.4 | 1.7 | 2.0 | . | .
C=CCn1c(SCC(=O)c2cccs2)nc2sc(CC)cc2c1=O | 12.9 | 1.1 | 91.2* | 1.1 | 76.9*
COc1ccc(NC(=O)NC23CC4(C)CC(C)(CC(C)(C4)C2)C3)cc1 | 19.5 | 1.0 | 97.1* | 3.0 | 48.3*
CN(C)CCCNC(=O)CCc1nc2ccccc2c(=O)[nH]1 | 3.7 | 1.1 | 73.5* | -0.6 | 5.5 | MPTP abs DR=>100;MPTP cs DR=>80
NC1=NC[C@@H](Cc2ccc(O)cc2)N1CCCCC1CCCCC1 | 3.3 | -8.3 | 59.8* | -1.8 | 4.8 | MPTP abs DR=9.62*;MPTP cs DR=24.4*
Cc1ccc(-c2nc3ccccc3o2)cc1NC(=O)c1ccc2c(c1)OCO2 | 4.4 | -1.4 | 1.2 | -0.2 | .
CC(Cc1cccs1)NC(=S)Nc1ccc(Cl)c(Cl)c1 (centres undefined) | -2.8 | -0.6 | 80.2* | 0.4 | 94.3*
O=C(Nc1cccc(Cl)c1)C1C2CCC3C(CCC21)C3(Cl)Cl (centres undefined) | 18.3 | 0.9 | 98.7* | 14.0* | 95.6*
COc1ccc(NCC(=O)Nc2ccc(C#N)cc2)cc1Cl | 24.6 | -4.2 | 76.3* | 8.2 | 84.4*
COc1cc(C)nc(N2CCC(C(=O)NCC3CCCO3)CC2)n1 (centres undefined) | -2.3 | 1.6 | -0.7 | -0.1 | .
CCOC(=O)N(CC)OC(=O)Nc1ccc(Cl)cc1 | 0.3 | -0.2 | 57.4* | -1.4 | 63.4*
Cc1nnsc1C(=O)Nc1ccc(Cl)cc1 | -5.0 | 0.5 | 6.4 | -0.2 | .
C[C@@H](c1ccccc1)N1C[C@H](COCc2ccccc2)Oc2cc(N3CC[C@H](N(C)C)C3)ccc2S1(=O)=O | -1.8 | -0.5 | 1.2 | . | .
Oc1ccc(C[C@@H]2CNCCN2CCc2cc(C(F)(F)F)cc(C(F)(F)F)c2)cc1 | -8.4 | 2.1 | 94.0* | -0.3 | -23.6 | MPTP abs DR=4.26*;MPTP cs DR=>80
O=C(Nc1ccc(NC(=O)C2CCCCC2)nc1)c1cccs1 | -0.9 | -1.1 | -0.8 | -21.8 | .
CCNC(=O)NC(=O)C(C)OC(=O)[C@H](C)NS(=O)(=O)c1c(C)c(C)cc(C)c1C (some centres undefined) | -13.0 | 0.9 | 0.2 | 1.6 | .
Cc1cccc(Nc2nc(-c3ccc(F)c(C)c3)cs2)n1 | 33.8 | 1.6 | 0.4 | 3.7 | .
CC(C)NC(NC(=O)/C=C/c1ccccc1)C(Cl)(Cl)Cl (centres undefined) | -10.8 | 1.6 | -1.3 | -2.6 | .
Cc1sc2ncnc(NCCc3ccc(S(N)(=O)=O)cc3)c2c1C | 1.4 | -1.0 | 86.2* | -0.3 | 105.8*
Cc1ccc(C(OCC(O)CNC(C)c2ccccc2)c2ccccc2)cc1 (centres undefined) | 7.8 | 1.1 | 80.4* | 4.5 | -1.5 | MPTP abs DR=7.07*;MPTP cs DR=23.2*
Cc1cccc(N2CCN(S(=O)(=O)c3cn(C)cn3)CC2)c1C | 1.6 | 4.4 | 1.4 | 0.3 | .
Cc1cc(C)nc(/N=C(\N)Nc2ccc(OCc3ccccc3)cc2)n1 | -23.0 | 0.4 | 34.1 | -0.1 | .
COc1ccc(C(=O)NCC(=O)N/N=C/C=C/c2ccccc2)cc1OC | 19.3 | -0.7 | -0.4 | 0.2 | .
COc1ccc(Nc2nc(-c3cccc([N+](=O)[O-])c3)nc3ccccc23)cc1 | -14.4 | 1.7 | 53.2* | 46.2* | 25.2*
